The list is not random: actives were taken first. Their share in the collection is about 3.7%.
hERG rescue = hERG (human) protection from proarrhythmic block; CHO-hERG, FluxOR thallium flux, dofetilide IC70 present; hit rate 0.51% among 310,000; activation (rescue from dofetilide block), less the hit threshold, % at 10 µM;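 active means activation above the mean of controls blocked by dofetilide plus 5 SD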;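 further: thallium influx through hERG after potassium depolarization seen as dye fluorescence rise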
Kir21 inh = inhibitors of mouse Kir2.1 inward-rectifier potassium channel; HEK293-Kir2.1, FluxOR thallium flux fluorescence; hits give low values; B-score at 10 µM; hit rate 0.85% among 310,000;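 active means fluorescence ratio B-score at or below minus 3 SD of library scores, with starting-brightness B-score within 2 SD, cut at about -4.2 in these data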;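 further: channel flux triggered by added potassium and thallium sulfate stimulus; B-score of peak minus minimum fluorescence over baseline after thallium stimulus; more negative B-score means stronger Kir2.1 block with less thallium influx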
KCNQ1 inh = inhibitors of human KCNQ1 potassium channel; CHO-K1 KCNQ1, FluxOR thallium flux fluorescence; hits give high values; B-score at 10 µM; hit rate 1.3% among 310,000;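 active means compounds whose thallium flux B-score, printed positive for inhibition, exceeds three library SD while starting fluorescence stays within three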;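 further: channel opened by potassium depolarization with thallium stimulus after 20 min compound exposure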
KCNQ1 act = potentiators or activators of human KCNQ1 potassium channel. P51787. hit rate 0.35% among 310,000. B-score at 10 µM. CHO-K1 KCNQ1, thallium flux FluxOR fluorescence; hits give high values. AID 2648;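 active means fluorescence ratio B-score, a plate-corrected score, at least three library SD, with initial intensity B-score within 5 SD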
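Medium – assay buffer, equal DMSO in all wells · Material – CHO-K1 cell line with stable KCNQ1 potassium channel expression · Signal – kinetic FluxOR thallium fluorescence, 10-s 1-Hz baseline, 110-s post-stimulus read · Compound – single concentration per compound, DMSO matched to controls · Schedule – 37 °C overnight plating, 90-min dark dye load, 20-min compound pretreatment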
KCNK9 block = inhibitors of human KCNK9 two-pore domain potassium channel; Q9NPC2; HEK293 KCNK9, FluxOR thallium flux fluorescence; hits give low values; B-score at 10 µM; hit rate 1.2% among 310,000; AID 488922;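 active means ratio B-score over 3 SD below the library mean, with starting fluorescence within 5 SD of its mean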;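 further: negative B-score means less thallium flux so channel inhibition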
KCNK3 block = human KCNK3 channel inhibition, primary screen; O14649; hit rate 0.84% among 340,000; CHO-KCNK3 thallium flux, FluxOR fluorescence; hits give low values; B-score at 10 µM;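 active means B-score under library mean minus 4 SD, starting fluorescence ratio at most library mean plus 5 SD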;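 further: more negative B-score means stronger inhibition of thallium flux through KCNK3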
Target sequence (O14649 whole entry, looked up): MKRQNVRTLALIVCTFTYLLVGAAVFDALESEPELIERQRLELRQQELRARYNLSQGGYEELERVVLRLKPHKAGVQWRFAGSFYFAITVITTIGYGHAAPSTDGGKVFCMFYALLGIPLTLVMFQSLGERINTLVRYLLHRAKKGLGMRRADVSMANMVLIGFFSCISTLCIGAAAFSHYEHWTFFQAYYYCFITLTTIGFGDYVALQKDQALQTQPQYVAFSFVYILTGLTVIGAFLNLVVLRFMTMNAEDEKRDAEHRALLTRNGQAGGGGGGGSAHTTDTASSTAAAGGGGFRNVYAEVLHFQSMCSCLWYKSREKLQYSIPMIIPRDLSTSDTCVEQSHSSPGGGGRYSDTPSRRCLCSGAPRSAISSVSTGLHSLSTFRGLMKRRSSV
KCNK9 block conf = confirmation of human KCNK9 potassium channel inhibitors. shares compounds with KCNK9 block. HEK293 KCNK9 cells, FluxOR thallium flux fluorescence. inhibition, % at 10 µM. hit rate 43% among 4,900;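 active means thallium signal inhibited by more than 5 SD of the compound-free buffer control wells, on both duplicate plates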;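 further: 0% = assay buffer control wells without compound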
Kir21 sel = selectivity of KCNK9 modulators against mouse Kir2.1. shares compounds with KCNK9 block. Kir2.1 cells, FluxOR thallium flux fluorescence. inhibition, % at 10 µM. hit rate 4% among 4,900. AID 492993;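 active means thallium signal drop more than 5 SD beyond the mean of the no-compound control wells, seen in both duplicate plates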;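 further: signal is fluorescence rise after thallium addition divided by baseline fluorescence; plate controls were assay buffer only for no effect and full block by chlorpromazine control for full effect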
KCNK9 uninduced = non-induced cell nonspecific activity of KCNK9 modulators. inhibition, % at 10 µM. shares compounds with KCNK9 block. non-induced KCNK9-HEK293, FluxOR thallium flux. hit rate 40% among 4,900;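 active means thallium signal drop beyond 5 SD of the untreated control mean, on both duplicate plates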;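 further: plate controls were buffer only IC0 wells for no effect and SID17386958 at its maximal inhibitory level for full effect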
Active calls of the source: *; ! = repeats disagree.

Screening O=C(COc1cccc(Cl)c1Cl)Nc1ccc2c(c1)CCC2 returned hERG rescue -5.3, Kir21 inh -0.47, KCNQ1 inh inactive, KCNQ1 act inactive, KCNK9 block inactive and KCNK3 block inactive.
For CC(=O)N1c2ccc(S(=O)(=O)N3CCC(C(=O)N4CCC(C)CC4)CC3)cc2CC1C (stereo not given) the results were hERG rescue -6.4, Kir21 inh -1.22, KCNQ1 inh inactive, KCNQ1 act inactive, KCNK9 block inactive and KCNK3 block inactive.
`CC(=O)c1ccc(OCCCC(=O)Nc2cc(S(=O)(=O)N3CCCCC3)ccc2C)cc1` gave KCNK3 block inactive.
Screening CCCCOc1ccc(-c2nc(/C=N/c3nccs3)c(O)o2)cc1 returned hERG rescue 1.3, Kir21 inh 0.66, KCNQ1 inh inactive, KCNQ1 act inactive, KCNK9 block inactive and KCNK3 block inactive.
For COc1ccc(CNC(=O)N[C@H](C(=O)O)C(C)C)cc1OC the results were hERG rescue -6.3, Kir21 inh 2.06, KCNQ1 inh inactive, KCNQ1 act inactive, KCNK9 block inactive and KCNK3 block inactive.
Screening Cc1ccc([N+](=O)[O-])cc1N=C(c1cccc(Br)c1)N1CCOCC1 returned hERG rescue -8.9, Kir21 inh 0.21, KCNQ1 inh inactive, KCNQ1 act inactive, KCNK9 block -20.4*, KCNK3 block -11.8*, KCNK9 block conf 57.0%*, Kir21 sel inactive and KCNK9 uninduced 33.0%*.
Screening CC1(CC(=O)O)SC(=O)NC1=O (stereo not given) returned hERG rescue -14.5, Kir21 inh -4.71, KCNQ1 inh inactive, KCNQ1 act inactive, KCNK9 block inactive and KCNK3 block inactive.
Screening O=C(c1ccccc1)c1nc2ccccc2n(CCCn2c(=O)c(C(=O)c3ccccc3)nc3ccccc32)c1=O returned hERG rescue -3.0, Kir21 inh -0.46, KCNQ1 inh inactive, KCNQ1 act inactive, KCNK9 block inactive, KCNK3 block inactive, KCNK9 block conf inactive, Kir21 sel inactive and KCNK9 uninduced inactive.
CC(C)(C)n1nnnc1C(c1cccnc1)N(Cc1ccccc1)Cc1cccs1 (stereo not given) was read as hERG rescue -8.4, Kir21 inh 0.2, KCNQ1 inh inactive, KCNQ1 act inactive, KCNK9 block -12.7*, KCNK3 block inactive, KCNK9 block conf 45.5%*, Kir21 sel inactive and KCNK9 uninduced 52.5%*.
Screening Cc1cccc(OCC(=O)N2CCCc3ccccc32)c1 returned hERG rescue -7.7, Kir21 inh -0.61, KCNQ1 inh inactive, KCNQ1 act inactive, KCNK9 block inactive and KCNK3 block inactive.
Cc1ccc(NC(=O)CN(C)C(=O)CSc2nc3ccccc3c(=O)n2Cc2ccco2)cc1 was read as hERG rescue -9.4, Kir21 inh 0.86, KCNQ1 inh inactive, KCNQ1 act inactive, KCNK9 block inactive and KCNK3 block inactive.
`CC(=O)Nc1ccc(NC2CCCCC2NS(=O)(=O)c2ccccc2)cc1` (stereo not given) gave hERG rescue -6.7, Kir21 inh 0.66, KCNQ1 inh inactive, KCNQ1 act inactive, KCNK9 block inactive and KCNK3 block inactive.
`CCN1CCN(CC(=O)Nc2c(OC)cccc2OC)CC1` gave hERG rescue -3.7, Kir21 inh -1.26, KCNQ1 inh inactive, KCNQ1 act inactive, KCNK9 block inactive and KCNK3 block inactive.
Screening CCC(=O)Nc1cccc(C2=NN(c3ccccc3)C(c3ccc(OC)cc3)C2)c1 (stereo not given) returned hERG rescue -4.8, Kir21 inh 0.2, KCNQ1 inh inactive, KCNQ1 act inactive, KCNK9 block -13.4*, KCNK3 block inactive, KCNK9 block conf 51.5%*, Kir21 sel inactive and KCNK9 uninduced 39.5%*.
For CCOc1ccccc1C(=O)N1CCN(C(c2ccccc2)c2ccccc2)CC1 the results were hERG rescue -12.1, Kir21 inh -0.02, KCNQ1 inh inactive, KCNQ1 act inactive, KCNK9 block -8.41*, KCNK3 block inactive, KCNK9 block conf inactive, Kir21 sel inactive and KCNK9 uninduced 25.5%*.
`CCOC(=O)C1CCCN(c2oc(-c3ccc(OC)cc3)nc2C#N)C1` (stereo not given) gave hERG rescue -16.6, Kir21 inh -0.47, KCNQ1 inh inactive, KCNQ1 act inactive, KCNK9 block inactive and KCNK3 block inactive.
Screening COc1ccccc1NC(=S)NC(=O)C(C)(C)C returned hERG rescue -4.8, Kir21 inh -0.52, KCNQ1 inh inactive, KCNQ1 act inactive, KCNK9 block inactive, KCNK3 block inactive, KCNK9 block conf inactive, Kir21 sel inactive and KCNK9 uninduced inactive.
Screening COc1ccccc1CC(=O)Nc1nc(-c2ccc(F)c(F)c2)cs1 returned hERG rescue -10.8, Kir21 inh -0.03, KCNQ1 inh inactive, KCNQ1 act inactive, KCNK9 block -17.1*, KCNK3 block inactive, KCNK9 block conf inactive, Kir21 sel inactive and KCNK9 uninduced 39.0%*.
For COc1cccc(C2C3=C(N=c4s/c(=C\c5ccc(OCC(=O)O)cc5)c(=O)n42)c2ccccc2CC3)c1 (stereo not given) the results were hERG rescue -0.2, Kir21 inh 0.06, KCNQ1 inh inactive, KCNQ1 act inactive, KCNK9 block inactive, KCNK9 block conf inactive, Kir21 sel inactive and KCNK9 uninduced inactive.
COC(=O)C1=NN(C(=O)c2ccccc2)C(O)(c2ccc([N+](=O)[O-])cc2)C1 (stereo not given) was read as hERG rescue -6.6, Kir21 inh 1.32, KCNQ1 inh inactive, KCNQ1 act inactive, KCNK9 block inactive and KCNK3 block inactive.
